From ChEMBL document CHEMBL5096209, “Structure-Activity Studies of 3,9-Diazaspiro[5.5]undecane-Based γ-Aminobutyric Acid Type A Receptor Antagonists with Immunomodulatory Effect” (J Med Chem, 2021)
The source made the active and inactive calls. No cut-off for these calls is given here.

What was measured:
[1] = biological target: T1, Gamma-aminobutyric acid receptor subunit alpha-5/beta-2/gamma-2 (Homo sapiens, UniProt P18507+P31644+P47870); experiment: Antagonist activity at human alpha5beta2gamma2 GABAA receptor expressed in HEK cells by FMP assay; assay type: cell-based
T1 sequence (P47870 whole entry): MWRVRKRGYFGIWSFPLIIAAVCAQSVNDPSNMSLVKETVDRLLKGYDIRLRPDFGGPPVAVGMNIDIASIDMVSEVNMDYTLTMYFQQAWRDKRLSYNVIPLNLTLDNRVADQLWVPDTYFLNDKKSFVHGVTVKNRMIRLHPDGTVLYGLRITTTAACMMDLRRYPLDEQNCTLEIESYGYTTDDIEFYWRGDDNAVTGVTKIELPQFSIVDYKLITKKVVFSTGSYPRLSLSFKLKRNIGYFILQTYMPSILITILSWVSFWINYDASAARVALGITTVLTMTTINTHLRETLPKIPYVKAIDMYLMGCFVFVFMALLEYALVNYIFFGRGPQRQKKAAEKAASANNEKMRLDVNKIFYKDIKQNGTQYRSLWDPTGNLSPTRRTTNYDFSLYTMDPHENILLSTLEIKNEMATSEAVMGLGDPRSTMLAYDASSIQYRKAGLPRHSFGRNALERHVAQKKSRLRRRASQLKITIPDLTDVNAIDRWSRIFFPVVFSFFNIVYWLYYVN
T1 sequence (P18507 whole entry): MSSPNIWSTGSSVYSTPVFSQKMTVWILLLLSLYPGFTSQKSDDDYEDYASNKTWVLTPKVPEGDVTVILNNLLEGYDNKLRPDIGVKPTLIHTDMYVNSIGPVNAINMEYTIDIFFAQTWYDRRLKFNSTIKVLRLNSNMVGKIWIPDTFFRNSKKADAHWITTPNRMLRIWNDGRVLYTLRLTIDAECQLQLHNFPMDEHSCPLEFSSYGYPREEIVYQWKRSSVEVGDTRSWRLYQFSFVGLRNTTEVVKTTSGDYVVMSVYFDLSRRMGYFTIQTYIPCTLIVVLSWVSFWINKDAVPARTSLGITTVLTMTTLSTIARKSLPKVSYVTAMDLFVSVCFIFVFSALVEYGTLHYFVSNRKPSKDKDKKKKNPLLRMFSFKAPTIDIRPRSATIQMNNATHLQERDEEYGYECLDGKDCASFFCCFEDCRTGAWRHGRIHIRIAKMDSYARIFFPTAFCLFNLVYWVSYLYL
T1 sequence (P31644 whole entry): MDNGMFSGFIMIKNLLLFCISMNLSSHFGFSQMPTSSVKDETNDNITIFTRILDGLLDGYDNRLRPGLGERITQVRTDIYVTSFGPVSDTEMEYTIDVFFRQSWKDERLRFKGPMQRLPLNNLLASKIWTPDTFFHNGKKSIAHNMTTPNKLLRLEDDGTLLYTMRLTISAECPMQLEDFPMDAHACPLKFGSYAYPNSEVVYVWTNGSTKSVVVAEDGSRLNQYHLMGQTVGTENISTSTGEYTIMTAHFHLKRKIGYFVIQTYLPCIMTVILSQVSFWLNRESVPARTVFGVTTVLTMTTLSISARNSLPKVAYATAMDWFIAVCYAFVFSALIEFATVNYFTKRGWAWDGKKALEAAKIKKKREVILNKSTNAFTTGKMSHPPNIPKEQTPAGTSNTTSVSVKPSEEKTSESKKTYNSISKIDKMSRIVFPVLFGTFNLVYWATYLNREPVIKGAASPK
In short: (§1)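 Human αβγ2 receptors in HEK293 cells: α1β2γ2 stably expressed, other αβγ2 subtypes transiently transfected into HEK293 Flp-In background cells (α:β:γ 1:1:2). FLIPR membrane potential assay with ΔRFU baseline to peak/plateau and GABA EC80 as agonist. IC50 from a four-parameter fit, at least three independent experiments.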

[2] = biological target: GABA-A receptor; anion channel; experiment: Displacement of [3H]-muscimol from rat cortical synaptic membrane GABAA receptor assessed as inhibition constant by microscint-scintillation method; assay type: cell membranes, Cortex
In short: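 Rat cortical synaptic membranes, washed repeatedly in 50 mM Tris-HCl pH 7.4, 70–80 μg protein. Incubated at 0 °C with 5 nM [3H]-muscimol (final) and a range of test concentrations, then filtered and counted by scintillation. Nonspecific binding defined with 1.0 mM GABA. IC50 converted to Ki by Cheng–Prusoff, triplicate, three independent experiments.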

[3] = biological target: T2, GABA A receptor alpha-2/beta-2/gamma-2 (Homo sapiens, UniProt P18507+P47869+P47870); experiment: Antagonist activity at human alpha2beta2gamma2 GABAA receptor expressed in HEK293 cells by FMP assay; assay type: cell-based; in short: as §1
T2 sequence (P47870 whole entry): T1 sequence (P47870 whole entry)
T2 sequence (P18507 whole entry): T1 sequence (P18507 whole entry)
T2 sequence (P47869 whole entry): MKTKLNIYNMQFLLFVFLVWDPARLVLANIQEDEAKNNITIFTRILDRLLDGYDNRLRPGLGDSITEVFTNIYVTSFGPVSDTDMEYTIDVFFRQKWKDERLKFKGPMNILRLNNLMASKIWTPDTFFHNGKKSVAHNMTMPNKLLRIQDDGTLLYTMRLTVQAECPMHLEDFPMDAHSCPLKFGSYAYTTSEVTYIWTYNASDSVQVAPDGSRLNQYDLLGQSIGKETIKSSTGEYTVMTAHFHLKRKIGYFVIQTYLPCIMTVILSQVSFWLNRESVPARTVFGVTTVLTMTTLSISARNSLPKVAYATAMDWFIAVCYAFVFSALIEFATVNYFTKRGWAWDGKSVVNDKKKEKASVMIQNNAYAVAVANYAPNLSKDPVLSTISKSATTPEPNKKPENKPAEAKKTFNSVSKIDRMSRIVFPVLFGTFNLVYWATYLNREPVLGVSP

[4] = Efflux ratio of apparent permeability across basolateral to apical side over apical to basolateral side in MDCK; assay type: ADME, cell-based, Canis lupus familiaris; conditions: dog
In short: (§2)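 MDR1-transfected MDCK monolayers, 0.5 μM test compound added apically or basally. Bidirectional apparent permeability measured in triplicate. Efflux ratio is B→A permeability divided by A→B permeability.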

[5] = Induction of cell proliferation of human CD8-positive T cells at 50 uM measured after 96 hrs in presence of alprazolam by flow cytometry analysis relative to control; assay type: functional
In short: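 Human PBMC from leukocyte cones were CFSE-stained (5 μM) and held at high density overnight. They were then stimulated with soluble anti-CD3 OKT3 (100 pg/mL) plus alprazolam 33 μM, with test compound at 50 μM, for 96 h. CD4+/CD8+ proliferation was measured by CFSE dilution on flow cytometry, at least six independent experiments.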

[6] = Apparent permeability of compound across apical to basolateral side in MDCK cells; assay type: ADME, cell-based, Canis lupus familiaris; conditions: dog; in short: as §2
[7] = system: CD8-positive T cell; experiment: Induction of cell proliferation of mouse CD8-positive T cells at 50 uM measured after 48 hrs in presence of alprazolam by flow cytometry analysis relative to control; assay type: functional, cell-based
In short: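 Splenocytes from female BALB/c mice were CFSE-stained (5 μM) and stimulated with soluble anti-CD3 145.2C11 (33 ng/mL) plus alprazolam 100 μM, with test compound at 50 μM, for 48 h. CD4+/CD8+ proliferation was measured by CFSE dilution on flow cytometry, at least six independent experiments.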

[8] = system: CD4-positive T cell (mouse); experiment: Induction of cell proliferation of mouse CD4+ve Th cells at 50 uM measured after 48 hrs in presence of alprazolam by flow cytometry analysis relative to control

| IC50 [1] [nM] | IC50 ([1]; read-out: pIC50 (converted)) [nM] | Ki [2] [nM] | IC50 [3] [nM] | IC50 ([3]; read-out: pIC50 (converted)) [nM] | efflux ratio [4] | Papp A→B [6] [×10⁻⁶ cm/s] | SMILES | Activity [5] [%] | Activity [7] | Activity [8] |
| --- | --- | --- | --- | --- | --- | --- | --- | --- | --- | --- |
| 590 | 589 | – | – | – | – | – | CC(=O)Nc1cccc(C(=O)N2CCC3(CCNCC3)CC2)c1 | – | – | – |
| – | – | 520 | 25300 | 25100 | – | – | Cc1ccc(C(=O)N2CCC3(CCNCC3)CC2)cc1 | – | – | – |
| 51 | 51.3 | – | – | – | – | – | O=C(Nc1cccc(C(=O)N2CCC3(CCNCC3)CC2)c1)c1cccs1 | – | – | – |
| – | – | 180 | 7560 | 7410 | 11.5 | 1.3 | Cc1cccc(C(=O)N2CCC3(CCNCC3)CC2)c1 | 20 | Active | Active |
